From ChEMBL document CHEMBL4513216, “Probing the Open Global Health Chemical Diversity Library for Multistage-Active Starting Points for Next-Generation Antimalarials” (ACS Infect Dis, 2020) come the findings set out here.

A short description of this data set: Toxicity liver stage against HepG2, at 10uM. It counts as cell-based. The conditions noted are these: human, HepG2-A16-CD81EGFP cells; read-out: INHIBITION
Also on record: test concentration 10 uM, cell line HepG2-A16-CD81EGFP. The method, boiled down:
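Uninfected HepG2-A16-CD81EGFP cells, 3 × 10^3 per well, 1536-well, plated on prespotted compound at 10 μM final, parasite-free screening media added to match infected plates; puromycin 10 μM positive, DMSO 0.5% negative; run in parallel with 48 h PbLuc assay at 37 °C, 5% CO2; viability by CellTiter-Glo luminescence, normalized to controls.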
With `COc1ccc(C)nc1NC(=O)Cc1c(C)nn(C)c1C`, the cytotoxicity at 10 µM is -0.302%.
With `Cc1noc(CN2CCC(Cc3ccc(F)cc3)CC2)n1` the figure was 11.3%; with `Cc1nc(CN2CCC3(CCCN(Cc4cnn(C)c4)C3)C2=O)cs1` (configuration not stated), -5.74%.
The figure for `Cc1ccc(C(F)(F)F)cc1C(=O)N[C@H]1CN(CCO)C[C@@H]1C1CC1` is 0.292%; for `CN1CCN(C(=O)c2ncn3c2CNS(=O)(=O)c2ccccc2-3)CC1` it is 4.5%; for `CC(C)(O)c1cn(C2CCN(C(=O)CCc3ccncc3)CC2)nn1` it is -5.32%.
The figure for `CCOc1ccccc1OCCN(C)Cc1nccn1C` is -3.8%.
Regarding `CSc1ncc(CN(C)C(C)c2cccnc2)cn1` (configuration not stated), the cytotoxicity at 10 µM stood at 2.1%.
The figure for `Cc1ncsc1CCN(C)C(=O)CN1CCOC1=O` is -15.3%.
The figure for `CCC(=O)NCC(CC)Oc1cccc(F)c1` (configuration not stated) is -44%; for `Cc1cc(CC2COCCN(CCc3ccccc3)C2)ncn1` (configuration not stated) it is 2.04%.
Turning to `Cc1csc(N2CCN(C(=O)Cc3ccsc3)CC2)n1`, the cytotoxicity at 10 µM came to 2.68%.
With `NC(=O)CN1CCN(S(=O)(=O)N2CCCC2c2ccco2)CC1` (configuration not stated) the figure was -3.48%; with `CC(c1nc(C(C)(C)C)no1)N1CCN(Cc2ccc(C#N)cc2)CC1` (configuration not stated), -5.38%; with `CCCn1c(NC(=O)CNC(=O)OCC)nc2ccccc21`, -4.41%.
With `COc1ccc(CN2CCOC[C@H](OCCC(C)C)C2)cc1` the figure was -4.04%; with `Cc1nccn1C1(C(=O)O)CCN(Cc2ccc3nsnc3c2)CC1`, -4.97%; with `Cc1nc2ccc(C(=O)N3C[C@@H](O)[C@H](N4CCCC4)C3)cc2[nH]1`, -8.66%.
The figure for `CNC(=O)CC1CC2(CCN(CC3CC3)CC2)Oc2ccccc21` (configuration not stated) is -0.0368%; for `O=C(NCCOc1ccc(Cl)cn1)Nc1cccnc1` it is -2.3%; for `CNC(=O)c1cc2c(nc1N(C)C)CCN(c1ncc(F)cn1)CC2` it is -131%.
Regarding `CCCc1ccc(CN2CCN(C(=O)C(C)C)[C@@H]3CS(=O)(=O)C[C@@H]32)o1`, the cytotoxicity at 10 µM was determined as 5.39%.
In the case of `O=C1C(N2CCN(c3ccc(O)cc3)CC2)CCN1C1CCOCC1` (configuration not stated), the cytotoxicity at 10 µM was found to be 12.6%.
With `CN(C)C(=O)N1C[C@H]2CC[C@@H](C1)N(Cc1nnc(C3CC3)o1)C2` the figure was 0.266%.
With `COc1ccc(-c2n[nH]cc2CN2CCSCC2)c(OC)c1` the figure was 6.4%; with `Cc1csc(N2CCCN(c3cc(C)nc(C)c3C#N)CC2)n1`, 22.6%.
In the case of `Cc1cc(C)c2c(OCC(=O)NCC(O)C(F)(F)F)nn(C)c2n1` (configuration not stated), the cytotoxicity at 10 µM was 1.3%.
The figure for `Cc1ccc(OCC(=O)N2CCOCC(O)(CN3CCCC3)C2)cc1C` (configuration not stated) is -4.05%; for `CCn1nc(C)cc1C(=O)N1CCOc2ccc(OC)cc21` it is 14.3%.
With `CCCn1nc(-c2nc(COc3ccccc3)no2)ccc1=O` the figure was -2.74%; with `Cc1cnn(CCNCc2c(C(C)C)nn(C)c2Cl)c1`, -14%.
With `COCCN(C)C[C@@H]1CN(C(=O)c2cccc(C(F)(F)F)c2)C[C@@H]1CO` the figure was -17.5%; with `COc1ccccc1CNc1ccc2nncn2n1`, 10.4%.
`COc1cc(/C=C/c2ncc(C(=O)O)s2)cc(OC)c1`: the cytotoxicity at 10 µM is -3.86%.
The figure for `CCC1CN(C(=O)c2csc(-c3cnn(C)c3)n2)CCO1` (configuration not stated) is -23.2%; for `O=C(CC1CC1)N[C@@H]1CN(C(=O)c2cccs2)C[C@@H]2CCCO[C@@H]21` it is -113%; for `Cc1cc(CN2CCOCS2(=O)=O)ccc1F` it is -8.02%.
The figure for `CN(C)c1ncccc1CNS(=O)(=O)c1c(F)cccc1F` is -9.91%; for `COc1ccc2c(c1)c(C(=O)Nc1nnn[nH]1)cn2C(C)C` it is -57.8%.
Turning to `COc1ncnc2c1CCN(Cc1cccc(C)n1)CC2`, the cytotoxicity at 10 µM was -146%.
With `Cc1ccc(CN(CCN(C)C)Cc2c(C)nc3sccn23)o1` the figure was 3.08%; with `Cc1cncc(C2CCN(Cc3cnc(C)nc3)CC2)n1`, 5.38%.
With `COc1ccc(C(C(=O)O)N(C)Cc2c(C)nn(C)c2C)c(C)c1` (configuration not stated) the figure was 7.47%; with `CCOc1ncccc1CNC(=O)CN1CCCCCC1=O`, 2.92%.
The figure for `Cc1cc(CN(C)C(=O)c2ccc(OCC(F)(F)F)nc2)no1` is -6.19%.
With `CN(CCc1ccccn1)C(=O)Nc1cccnc1-n1cccn1`, the cytotoxicity at 10 µM was found to be 3.25%.
The figure for `c1cnc(N2CCC3(COCCN(CC4CC4)C3)C2)nc1` (configuration not stated) is 0.668%; for `Cc1cccc(C2(CNC(=O)CCN3C(=O)CCC3=O)CCCC2)c1` it is -7.59%.
With `O=C(c1cc2c(Cl)cccc2[nH]1)N1CCN(CCc2ccccn2)CC1` the figure was 3.07%.
The figure for `CN(C)C(=O)CN1CCC2(CCN(Cc3nccs3)CC2)C1=O` is 1.31%; for `CCNC(=O)[C@@H]1C[C@H](N)CN1Cc1ccc(-c2cc[nH]n2)o1` it is -47.6%.
With `Cn1nc(C(=O)N2CCSCC2)cc1NC(=O)c1ccco1`, the cytotoxicity at 10 µM was 1.11%.
On to `COCC1CC2(CCN(C(=O)c3oc4ccccc4c3C)CC2)CO1` (configuration not stated), for which the cytotoxicity at 10 µM is -141%.
With `O=C(Cn1cc(C2CC2)nn1)N(Cc1cccs1)CC1CCCO1` (configuration not stated) the figure was -4.58%.
Take `CCN(Cc1noc(CC(C)C)n1)C[C@]1(O)CCCN2CCCC[C@@H]21`: the cytotoxicity at 10 µM was -6.91%.
The figure for `Cc1c(C(=O)NCCN2C(=O)CCC2=O)sc2ccc(F)cc12` is 2.11%; for `N#Cc1cc(S(N)(=O)=O)ccc1N1CCc2c(Cl)cccc2C1` it is 14.7%; for `Cc1ncc2c(n1)CN(Cc1noc(C3CC3)n1)CC2` it is -13.4%.
Regarding `O=C(c1ccno1)N1CCOC[C@H](Oc2ccccc2)C1`, the cytotoxicity at 10 µM was -5.25%.
The figure for `Cc1cccc(NC2CCN(C(=O)Nc3ccncc3)CC2)n1` is -17.1%; for `Cc1cc(C)nc(N2C[C@H]3OC(=O)N(CCc4cccc(Cl)c4)[C@H]3C2)n1` it is 6.72%; for `Cc1cc(C)cc(OCC(=O)N2CCCN(CC(N)=O)CC2)c1` it is 0.821%.
On to `CC(C)c1nnc2n1CCN(C(=O)c1cnc(C3CC3)s1)C2`, for which the cytotoxicity at 10 µM came to 4.87%.
With `Cc1nc(C2CCN(C(=O)c3cccnc3)CC2)c2sccn12` the figure was -5.35%; with `CNc1cccc(C2CCCN(C(C)=O)C2)n1` (configuration not stated), -0.962%; with `NCC(=O)N1CCC(c2cccc(Oc3ccccc3)n2)CC1`, 9.43%.
The figure for `Cc1cnn(CCC(=O)N2CCCC(c3cc(C)[nH]n3)C2)c1` (configuration not stated) is -23.6%; for `CNc1cccc(C2CCCN(Cc3ncc[nH]3)C2)n1` (configuration not stated) it is -18%.
With `N#Cc1cccc(-c2ncnn2CC2(O)CCCCC2)c1` the figure was 8.83%; with `CCCN1CCCN(C(=O)c2ccc(Oc3cccnc3)cc2)CC1`, -46.9%; with `CCOc1ncccc1CNc1cc(COC)ncn1`, 6.41%.
For the molecule `CCCC(=O)Nc1ccc2c(c1)C1(CCOCC1)CN2CCOC`, the cytotoxicity at 10 µM is -104%.
For `CCC(=O)N1CCC(c2ncncc2C)CC1`, the cytotoxicity at 10 µM is -11.5%.
With `Cc1nn(C)cc1-c1ccnc(N(C)Cc2ccon2)n1` the figure was -8.71%; with `CC(C)Cc1noc(CN2CCN(C(=O)c3ccccc3F)CC2)n1`, -10.8%.
Turning to `CN1CCN(C(=O)[C@H]2C[C@@H]3CN(c4ncc(F)cn4)C[C@@H]3N2C)CC1`, the cytotoxicity at 10 µM was -136%.
For `Cc1cc(C)n(-c2ccc(CNCc3ccc(OC(C)C)cc3)cn2)n1`, the cytotoxicity at 10 µM was -6.95%.
With `Cc1nc(CO[C@H]2CN(C(=O)c3cnoc3C)[C@@H]3COC[C@H]23)cs1` the figure was -107%; with `Cc1c(CN2CCOCC2)c(O)n(CCc2ccccc2)c(=O)c1C#N`, 4.1%; with `Cc1cc(C(=O)N2CCC(Nc3cccnc3)CC2)c(C)s1`, -141%.
Regarding `O=C(c1ccc[nH]1)N1Cc2nccn2CC(COc2cccnc2)C1` (configuration not stated), the cytotoxicity at 10 µM is 18.1%.
The figure for `Cc1cnn(CC2CCCN2Cc2c(C)noc2C)c1` (configuration not stated) is -15.8%; for `Fc1cccc(Oc2ccc(CNCC3CNc4ccnn4C3)cn2)c1` (configuration not stated) it is -7.16%.
The figure for `CCn1ccnc1CN(C)C1CCCN(CCCc2ccccc2)C1` (configuration not stated) is 7.35%.
The figure for `O=C(c1ccco1)N1CCCC2(CN(Cc3ccc(F)cc3)CCO2)C1` (configuration not stated) is 0.0288%.
With `O=C(c1ccco1)N1CCOCC2(C1)CN(c1ccccn1)C(=O)CO2` (configuration not stated), the cytotoxicity at 10 µM was determined as 3.16%.
The figure for `Cc1ccc(-n2ccnc2-c2cn(C3CCNCC3)nn2)c(Cl)c1` is 3.07%.
The figure for `Cc1ccc(C(=O)N2CC(C)(C)[C@@](C)(O)C2)cc1N1CCNC1=O` is -2.76%.
The figure for `Cc1cccc2c(CCNS(=O)(=O)C3CCOC3)c[nH]c12` (configuration not stated) is 12.7%; for `c1ccc(-c2nc(CCNCc3ccccn3)co2)cc1` it is -1.89%.
On to `CN(C)c1cc(C(F)(F)F)nc(N2CCCC2c2ccccn2)n1` (configuration not stated), for which the cytotoxicity at 10 µM worked out at 5.36%.
With `O=C(CCc1ccc(-n2cnnn2)cc1)Nc1nncs1` the figure was -1.14%.
Take `O=C(c1cccnc1)N1CCn2nnc(COc3cccnc3)c2C1`: the cytotoxicity at 10 µM stood at 3.34%.
The figure for `CC(C)CC(=O)N1CC(=O)N(CCc2ccccc2)CC(O)C1` (configuration not stated) is -6.4%; for `CCOc1ccc(Cl)c(C(=O)N(C)C)n1` it is -11.3%; for `COc1ccc(CN2CCn3c(CNS(C)(=O)=O)nnc3C2)cc1` it is 4.19%.
The figure for `CC(O)CN1CCN(C(=O)c2cc3ccccc3[nH]c2=O)CC1` (configuration not stated) is 0.407%.
